The record followed here is ChEMBL document CHEMBL1151448, “Comparative antianaerobic activities of doripenem determined by MIC and time-kill analysis” (2008).

In brackets after ≈: the same amount, converted by molar mass. A value given as a limit tells only on which side of the number the result lay.

Holding throughout (assay type): functional
The subject of experiment [1] is Fusobacterium nucleatum. As to the kind of experiment: Bactericidal activity against beta lactamase-positive Fusobacterium nucleatum isolated from intra-abdominal infection and pelvic inflammatory disease patients assessed as bacterial killing at MIC after 24 hrs by time kill analysis. Summed up:
(§1)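 Anaerobic macrodilution time-kill. Inoculum from brucella blood plates, prepared and diluted in prereduced brucella broth inside the anaerobe chamber. Final 10^6 to 10^7 CFU/ml in prereduced brucella broth with 5% laked horse blood cells, 5 μg/ml hemin and 1 μg/ml vitamin K1. […] Shaken at 35°C for 48 h. Viable counts taken at 6, 12, 24 and 48 h. 99.9% kill taken as bactericidal.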

For another experiment, the system named is Prevotella denticola. Nature of the experiment: Antimicrobial activity against beta lactamase-positive Prevotella denticola isolated from intra-abdominal infection and pelvic inflammatory disease patients after 48 hrs by agar dilution method. In short, it runs like this:
(§2)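 CLSI agar dilution on brucella blood agar supplemented with laked sheep blood, hemin and vitamin K. Inocula of about 1 × 10^5 CFU/spot were applied by Steers replicator, and plates were incubated 48 h at 35°C in an anaerobic glove box. MIC was the concentration giving marked growth reduction versus the anaerobic control plate. QC strains were included each run, and β-lactamase was detected by Cefinase disk.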
(In general: In agar dilution the substance is mixed into plates at graded concentrations.)

The next experiment deals with Parvimonas micra. As to the kind of experiment: Antimicrobial activity against Micromonas micros isolated from intra-abdominal infection and pelvic inflammatory disease patients after 48 hrs by agar dilution method. Summed up: as §2
A further experiment concerns Finegoldia magna. As to the kind of experiment: Bactericidal activity against beta lactamase-positive Finegoldia magna isolated from intra-abdominal infection and pelvic inflammatory disease patients assessed as bacterial killing at MIC after 48 hrs by time kill analysis. Summed up:
as §1

Another experiment relates to Clostridium perfringens. As to the kind of experiment: Bactericidal activity against Clostridium perfringens isolated from intra-abdominal infection and pelvic inflammatory disease patients assessed as bacterial killing at MIC after 48 hrs by time kill analysis. In short, it runs like this: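 Time-kill in prereduced brucella broth with 5% laked horse blood cells, hemin and vitamin K1. […] Viable counts taken at 6, 12, 24 and 48 h, plates incubated 48 h anaerobically. Kill scored as 90%, 99% or 99.9%; 99.9% defines bactericidal.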

The subject of experiment [2] is Bacteroides thetaiotaomicron. As to the kind of experiment: Bactericidal activity against beta lactamase-positive Bacteroides thetaiotaomicron isolated from intra-abdominal infection and pelvic inflammatory disease patients assessed as bacterial killing at MIC after 48 hrs by time kill analysis. In short, it runs like this:
(§3)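 Macrodilution time-kill in prereduced brucella broth with 5% laked horse blood, hemin 5 μg/ml and vitamin K1 1 μg/ml, at final inoculum 10^6–10^7 CFU/ml. […] Viable counts were taken at 6, 12, 24 and 48 h on plates incubated 48 h anaerobically. 99.9% kill was taken as bactericidal.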

Another experiment deals with Clostridioides difficile. Nature of the experiment: Bactericidal activity against Clostridium difficile isolated from intra-abdominal infection and pelvic inflammatory disease patients assessed as bacterial killing at MIC after 48 hrs by time kill analysis. Summed up:
as §3

In experiment [3] the test system is Fusobacterium nucleatum. As to the kind of experiment: Bactericidal activity against beta lactamase-positive Fusobacterium nucleatum isolated from intra-abdominal infection and pelvic inflammatory disease patients assessed as bacterial killing at MIC after 48 hrs by time kill analysis. In short, it runs like this:
as §1

In a further experiment the test system is Prevotella intermedia. As to the kind of experiment: Bactericidal activity against beta lactamase-positive Prevotella intermedia isolated from intra-abdominal infection and pelvic inflammatory disease patients assessed as bacterial killing at MIC after 48 hrs by time kill analysis. Summed up:
as §1

The subject of a further experiment is Bacteroides fragilis. Nature of the experiment: Bactericidal activity against beta lactamase-positive Bacteroides fragilis isolated from intra-abdominal infection and pelvic inflammatory disease patients assessed as bacterial killing at MIC after 48 hrs by time kill analysis. Summed up:
as §3

Regarding `C[C@@H](O)[C@H]1C(=O)N2C(C(=O)O)=C(S[C@@H]3CN[C@H](C(=O)Nc4cccc(C(=O)O)c4)C3)[C@H](C)[C@H]12`, in the experiment with Fusobacterium nucleatum [1], the Activity was found to be 90%. In the experiment with Prevotella denticola, the MIC50 (in general, an inhibitory concentration at the 50% level, which refers to growth in some studies and to a panel of isolates in others) came out at 0.125 µg/mL (≈ 0.263 µM); the MIC90 (in general, an inhibitory concentration at the 90% level, which refers to growth in some studies and to a panel of isolates in others) amounted to 0.5 µg/mL (≈ 1.05 µM). Besides, in the experiment with Parvimonas micra, the MIC50 came to 0.03 µg/mL (≈ 0.0631 µM) and the MIC90 was found to be 0.125 µg/mL (≈ 0.263 µM).

As for `C[C@@H](O)[C@H]1C(=O)N2C(C(=O)O)=C(S[C@@H]3CN[C@H](CNS(N)(=O)=O)C3)[C@H](C)[C@H]12` [DORIPENEM], the Activity with Fusobacterium nucleatum [1] stood at 90%; with Finegoldia magna, 99%; in the experiment with Clostridium perfringens it was 99%; in experiment [2], 99%; in the experiment on Clostridioides difficile it was 99%; in the experiment with Fusobacterium nucleatum [3], 99%. In addition, the Activity in the experiment with Prevotella intermedia and in the experiment on Bacteroides fragilis was 99% each time. The MIC50 is 0.03 µg/mL (≈ 0.0713 µM) against Prevotella denticola and at most 0.016 µg/mL against Parvimonas micra. In addition, the results for the MIC90 with Prevotella denticola and in the experiment with Parvimonas micra were 0.125 µg/mL (≈ 0.297 µM) and 0.06 µg/mL (≈ 0.143 µM), respectively. Moreover, in the experiment with Parvimonas micra, the MIC (commonly the lowest concentration that inhibits growth of the organism) was at most 0.016 µg/mL.

As for `C[C@@H](O)[C@H]1C(=O)N2C(C(=O)O)=C(SCCNC=N)C[C@H]12` [IMIPENEM ANHYDROUS], the Activity with Fusobacterium nucleatum [1] worked out at 90%; with Finegoldia magna, 99%; in the experiment with Clostridium perfringens, 99%; in [2] it was 99%; in the experiment on Clostridioides difficile, 99%; in the experiment with Fusobacterium nucleatum [3], 99%. Moreover, the Activity with Prevotella intermedia and in the experiment with Bacteroides fragilis was 99% throughout. Further, the MIC50 with Prevotella denticola and against Parvimonas micra was 0.03 µg/mL (≈ 0.1 µM) throughout. The MIC90 in the experiment with Prevotella denticola and against Parvimonas micra was 0.06 µg/mL (≈ 0.2 µM) in each case. In the experiment on Parvimonas micra, this molecule had an MIC of 0.03 µg/mL (≈ 0.1 µM).

In the case of `C[C@@H](O)[C@H]1C(=O)N2C(C(=O)O)=C(S[C@@H]3CN[C@H](C(=O)N(C)C)C3)[C@H](C)[C@H]12` [MEROPENEM], the Activity in the experiment with Fusobacterium nucleatum [1] is 90%. Moreover, in the experiment on Prevotella denticola, the MIC50 stood at 0.06 µg/mL (≈ 0.156 µM) and the MIC90 amounted to 0.25 µg/mL (≈ 0.652 µM). In the experiment on Parvimonas micra, this molecule showed an MIC of 0.03 µg/mL (≈ 0.0782 µM), an MIC50 of 0.03 µg/mL (≈ 0.0782 µM) and an MIC90 of 0.25 µg/mL (≈ 0.652 µM).
